How the values were obtained:
[1] = system: Leishmania donovani; test: Antileishmanial activity against Leishmania donovani amastigotes in CD1 mouse macrophage; type: functional, organism-based; conditions: for EC50: read-out: ED50 (the source's name)
Procedure, shortened: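 Peritoneal macrophages from starch-induced CD1 mice, kept 24 h in RPMI1640 + 10% HIFCS at 37 °C, 5% CO2. Infected with L. donovani MHOM/ET/67/L82 amastigotes from hamster spleen at 5 parasites:1 macrophage. After 24 h, drug exposure for 5 days, overlay replaced day 3. Top concentration 30 µg/mL, quadruplicate. Slides methanol-fixed, Giemsa-stained, counted microscopically. ED50 by curve fitting.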

[2] = system: Trypanosoma cruzi; test: Antitrypanosomal activity against Trypanosoma cruzi trypomastigotes in CD1 mouse macrophage; type: functional; conditions: read-out: ED50 (the source's name)
Procedure, shortened: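 Starch-induced CD1 peritoneal macrophages plated at 4 × 10^5/mL, infected after 24 h with T. cruzi Tulahuan LAC-Z trypomastigotes. 24 h later, drug exposure for 3 days. ED50 by curve fitting.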

[3] = system: Trypanosoma brucei rhodesiense; test: Antitrypanosomal activity against Trypanosoma brucei rhodesiense trypomastigotes; type: functional; conditions: read-out: ED50 (the source's name)
Procedure, shortened: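 Bloodstream-form STIB900 trypomastigotes grown in HMI-18 + 15% HIFCS at 37 °C, 5% CO2. Seeded at 2 × 10^5/mL onto drug dilutions (top 30 µg/mL) for 72 h. Alamar Blue read 5-6 h later by fluorescence (ex/em 530/585 nm). ED50 by curve fitting.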

[4] = system: Plasmodium falciparum; test: Antimalarial activity against Plasmodium falciparum 3D7; type: functional, organism-based
Procedure, shortened: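 Synchronized ring-stage 3D7 culture at 1% parasitemia in RPMI 1640, 5% hematocrit, 37 °C, 5% CO2. Top final drug concentration 30 µg/mL. After 24 h, (3H)-hypoxanthine added (0.2 µCi/well), then 48 h further incubation. Plates freeze/thawed and harvested, and hypoxanthine uptake counted. ED50 by curve fitting.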

[5] = system: KB; test: Cytotoxicity against KB cell line; type: functional; conditions: Homo sapiens, read-out: TD50 (the source's name)
[6] = read-out: ED50 (the source's name)

Row | EC50 [1] [µM] | EC50 [2] [µM] | EC50 [3] [µM] | EC50 [4, 6] [µM] | EC50 ([4]; read-out: EC50) [µM] | Compound | CC50 [5] [µM] | ED50 [1] [µM]
1 | > 47 | > 47 | 1.7 | > 47 | – | CC(=O)O[C@H]1CC[C@@]2(C)C(=CCC3[C@@H]4CC[C@H]([C@H](C)C(=O)NCCC[C@H](NC(=O)OCc5ccccc5)C(=O)O)[C@@]4(C)CC[C@@H]32)C1 (stereo not given in full) | 147 | –
2 | – | > 58 | > 58 | 5.76 | – | C[C@H](CNC[C@H](NC(=O)OC(C)(C)C)C(=O)O)[C@H]1CC[C@H]2C3CC=C4C[C@@H](O)CC[C@]4(C)[C@H]3CC[C@]12C (stereo not given in full) | 86.1 | –
3 | 54.5 | 56.3 | > 67 | > 67 | – | C[C@H](CNCCCCCC(=O)O)[C@H]1CC[C@H]2C3CC=C4C[C@@H](O)CC[C@]4(C)[C@H]3CC[C@]12C (stereo not given in full) | > 673 | –
4 | 8.9 | 7.4 | 3.3 | – | – | C[C@]12CC[C@H](O)C[C@@H]1CC[C@@H]1[C@@H]2CC[C@@]2(C)[C@H]1CC[C@@H]2[C@@](C)(O)C1CCCCN1 (stereo not given in full) | 11.9 | –
5 | > 51 | 26.8 | 17.5 | – | – | CC(=O)O[C@H]1CC[C@@]2(C)C(=CCC3[C@@H]4CC[C@H]([C@H](C)C(=O)NCC[C@H](NC(=O)OC(C)(C)C)C(=O)O)[C@@]4(C)CC[C@@H]32)C1 (stereo not given in full) | – | –
6 | > 52 | 8.7 | 2.68 | – | – | CC(=O)O[C@H]1CC[C@@]2(C)C(=CCC3[C@@H]4CC[C@H]([C@H](C)C(=O)NC[C@H](NC(=O)OC(C)(C)C)C(=O)O)[C@@]4(C)CC[C@@H]32)C1 (stereo not given in full) | – | –
7 | 29.2 | 39.8 | 49.8 | – | 45.6 | C[C@H](C(=O)NCCCC(=O)O)[C@H]1CC[C@H]2C3CC=C4C[C@@H](O)CC[C@]4(C)[C@H]3CC[C@]12C (stereo not given in full) | 616 | –
8 | > 67 | 32.9 | 7.85 | > 67 | – | C[C@H](C(=O)NCCCCC(=O)O)[C@H]1CC[C@H]2C3CC=C4C[C@@H](O)CC[C@]4(C)[C@H]3CC[C@]12C (stereo not given in full) | 561 | –
9 | > 48 | 18.5 | 17.4 | – | – | CC(=O)O[C@H]1CC[C@@]2(C)C(=CCC3[C@@H]4CC[C@H]([C@H](C)CNCCC[C@H](NC(=O)OCc5ccccc5)C(=O)O)[C@@]4(C)CC[C@@H]32)C1 (stereo not given in full) | – | –
10 | – | > 72 | > 72 | > 72 | – | C[C@H](C(=O)NCCC(=O)O)[C@H]1CC[C@H]2C3CC=C4C[C@@H](O)CC[C@]4(C)[C@H]3CC[C@]12C (stereo not given in full) | 615 | –
11 | – | > 52 | > 52 | 51 | – | C[C@H](CNCCC[C@H](NC(=O)OCc1ccccc1)C(=O)O)[C@H]1CC[C@H]2C3CC=C4C[C@@H](O)CC[C@]4(C)[C@H]3CC[C@]12C (stereo not given in full) | 417 | –
12 | 21.9 | 20.5 | 0.033 | 7.37 | – | COC(=O)CCCCCNC[C@@H](C)[C@H]1CC[C@H]2C3CC=C4C[C@@H](OC(C)=O)CC[C@]4(C)[C@H]3CC[C@]12C (stereo not given in full) | 15.6 | –
13 | > 70 | 66.2 | 30.1 | > 70 | – | C[C@H](CNCCCCC(=O)O)[C@H]1CC[C@H]2C3CC=C4C[C@@H](O)CC[C@]4(C)[C@H]3CC[C@]12C (stereo not given in full) | > 695 | –
14 | – | – | – | – | – | pentostam | – | > 10
15 | 25 | 11.2 | 0.55 | – | – | COC(=O)[C@@H](N)CCCCNC(=O)[C@@H](C)[C@H]1CC[C@H]2C3CC=C4C[C@@H](O)CC[C@]4(C)[C@H]3CC[C@]12C (stereo not given in full) | 42 | –
16 | > 62 | > 62 | 55.2 | > 62 | – | CC(=O)O[C@H]1CC[C@@]2(C)C(=CCC3[C@@H]4CC[C@H]([C@H](C)CNCCCCCC(=O)O)[C@@]4(C)CC[C@@H]32)C1 (stereo not given in full) | 433 | –
17 | > 50 | > 50 | 1.33 | – | – | C[C@H](C(=O)NCCC[C@H](NC(=O)OCc1ccccc1)C(=O)O)[C@H]1CC[C@H]2C3CC=C4C[C@@H](O)CC[C@]4(C)[C@H]3CC[C@]12C (stereo not given in full) | 32 | –
18 | > 65 | > 65 | 2.38 | – | – | C[C@H](C(=O)NCCC[C@H](N)C(=O)O)[C@H]1CC[C@H]2C3CC=C4C[C@@H](O)CC[C@]4(C)[C@H]3CC[C@]12C (stereo not given in full) | 651 | –

Row | EC50 [1] [µM] | EC50 [2] [µM] | EC50 [3] [µM] | EC50 [4, 6] [µM] | EC50 ([4]; read-out: EC50) [µM] | Compound | CC50 [5] [µM] | ED50 [1] [µM]
19 | 14.8 | 28.7 | 0.098 | 2.64 | – | COC(=O)CCCCCCCNC[C@@H](C)[C@H]1CC[C@H]2C3CC=C4C[C@@H](OC(C)=O)CC[C@]4(C)[C@H]3CC[C@]12C (stereo not given in full) | 10 | –
20 | 25.8 | 6.5 | 0.431 | > 62 | – | C[C@H](C(=O)NCCCCCCCC(=O)O)[C@H]1CC[C@H]2C3CC=C4C[C@@H](O)CC[C@]4(C)[C@H]3CC[C@]12C (stereo not given in full) | 377 | –
21 | > 56 | > 56 | 34.3 | – | – | C[C@H](C(=O)NC[C@H](NC(=O)OC(C)(C)C)C(=O)O)[C@H]1CC[C@H]2C3CC=C4C[C@@H](O)CC[C@]4(C)[C@H]3CC[C@]12C (stereo not given in full) | 109 | –
22 | > 65 | 12.6 | 54.6 | > 65 | – | CC(=O)O[C@H]1CC[C@@]2(C)C(=CCC3[C@@H]4CC[C@H]([C@H](C)CNCCCC(=O)O)[C@@]4(C)CC[C@@H]32)C1 (stereo not given in full) | 505 | –
23 | > 72 | 47.3 | 14.4 | 56.5 | – | C[C@H](CNCCCC(=O)O)[C@H]1CC[C@H]2C3CC=C4C[C@@H](O)CC[C@]4(C)[C@H]3CC[C@]12C (stereo not given in full) | 451 | –
24 | > 40 | > 24 | 0.01 | 3.4 | – | CC(=O)O[C@H]1CC[C@@]2(C)C(=CCC3[C@@H]4CC[C@H]([C@H](C)C(=O)NCCCC[C@H](NC(=O)OCc5ccccc5)C(=O)OCc5ccccc5)[C@@]4(C)CC[C@@H]32)C1 (stereo not given in full) | > 400 | –
25 | > 77 | > 77 | > 77 | > 77 | – | C[C@H](CNCC(=O)O)[C@H]1CC[C@H]2C3CC=C4C[C@@H](O)CC[C@]4(C)[C@H]3CC[C@]12C (stereo not given in full) | > 770 | –
26 | 9.5 | 53.5 | 0.025 | 3.49 | – | COC(=O)CCCCCCNC[C@@H](C)[C@H]1CC[C@H]2C3CC=C4C[C@@H](OC(C)=O)CC[C@]4(C)[C@H]3CC[C@]12C (stereo not given in full) | 11.2 | –
27 | – | – | 0.001 | – | – | N=C(N)c1ccc(OCCCCCOc2ccc(C(=N)N)cc2)cc1 [PENTAMIDINE] | – | –
28 | > 62 | 11.7 | 0.032 | 8.65 | – | COC(=O)CCCCNC[C@@H](C)[C@H]1CC[C@H]2C3CC=C4C[C@@H](OC(C)=O)CC[C@]4(C)[C@H]3CC[C@]12C (stereo not given in full) | 26.1 | –
29 | – | > 74 | > 74 | > 74 | – | C[C@H](C(=O)NCC(=O)O)[C@H]1CC[C@H]2C3CC=C4C[C@@H](O)CC[C@]4(C)[C@H]3CC[C@]12C (stereo not given in full) | > 743 | –
30 | > 53 | 13.2 | > 52 | – | – | CC(=O)O[C@H]1CC[C@@]2(C)C(=CCC3[C@@H]4CC[C@H]([C@H](C)CNCC[C@H](NC(=O)OC(C)(C)C)C(=O)O)[C@@]4(C)CC[C@@H]32)C1 (stereo not given in full) | – | –
31 | > 55 | 11.2 | > 55 | – | – | C[C@H](C(=O)NCC[C@H](NC(=O)OC(C)(C)C)C(=O)O)[C@H]1CC[C@H]2C3CC=C4C[C@@H](O)CC[C@]4(C)[C@H]3CC[C@]12C (stereo not given in full) | 1270 | –
32 | > 49 | > 49 | 1.8 | – | – | C[C@H](C(=O)NCCCC[C@H](NC(=O)OCc1ccccc1)C(=O)O)[C@H]1CC[C@H]2C3CC=C4C[C@@H](O)CC[C@]4(C)[C@H]3CC[C@]12C (stereo not given in full) | 276 | –
33 | – | 21 | 9.11 | > 58 | – | CC(=O)O[C@H]1CC[C@@]2(C)C(=CCC3[C@@H]4CC[C@H]([C@H](C)CNCCCCCCCC(=O)O)[C@@]4(C)CC[C@@H]32)C1 (stereo not given in full) | 59 | –
34 | > 54 | 4.64 | > 54 | – | – | CC(=O)O[C@H]1CC[C@@]2(C)C(=CCC3[C@@H]4CC[C@H]([C@H](C)CNC[C@H](NC(=O)OC(C)(C)C)C(=O)O)[C@@]4(C)CC[C@@H]32)C1 (stereo not given in full) | – | –
35 | – | 5.61 | 7.85 | > 67.3 | – | COC(=O)CNC[C@@H](C)[C@H]1CC[C@H]2C3CC=C4C[C@@H](OC(C)=O)CC[C@]4(C)[C@H]3CC[C@]12C (stereo not given in full) | 94.5 | –

Row | Compound | EC50 [1] [µM] | EC50 [2] [µM] | EC50 [3] [µM] | EC50 [4, 6] [µM] | EC50 ([4]; read-out: EC50) [µM] | CC50 [5] [µM] | ED50 [1] [µM]
36 | CCN(CC)CCCC(C)Nc1ccnc2cc(Cl)ccc12 (stereo not given) [CHLOROQUINE] | – | – | – | 0.003 | – | – | –

From ChEMBL document CHEMBL1137377, “Evaluation of azasterols as anti-parasitics” (J Med Chem, 2006)
